ChEMBL document CHEMBL1121797, “Studies on chiral interactions of 1-(2,5-dimethoxy-4-methylphenyl)-2-aminopropane and the corresponding N-hydroxy metabolites with cytochrome P-450” (J Med Chem, 1981)
pKd: −log10 of the molar value.

What was measured:
[1] = Initial rates of formation of metabolic intermediate Cytochrome P-450 at compound concentration of 30 uM; type: ADME
Outline: (§1)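 Rabbit liver microsomes at 2 mg protein/mL with 0.1 mM EDTA, 37 °C, substrate 30 μM. Complex formation started with 0.4 mM NADPH and followed by dual-wavelength absorbance, 457 vs 500 nm. Initial rate is the initial slope, ΔA×10^4 per nmol P-450 per min. Extent is the plateau absorbance. Lag is the time from NADPH addition to first 457-nm chromophore. Triplicate or single runs.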

[2] = Initial rates of formation of metabolic intermediate Cytochrome P-450 with compound concentration of 150 uM; type: ADME
Outline: (§2)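 Cross-inhibition in NADPH-supplemented rabbit liver microsomes at 37 °C. Preincubation with amine at 30, 150 or 300 μM while 457-nm complex formation was monitored. Once it plateaued (6–8 min), racemic hydroxylamine was added at 300 μM. Initial rate and plateau extent were read from ΔA457–500 nm vs time, per nmol P-450.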

[3] = Initial rates of formation of metabolic intermediate Cytochrome P-450 with compound concentration of 30 uM; type: ADME; outline: as §2
[4] = Initial rates of formation of metabolic intermediate Cytochrome P-450 with compound concentration of 300 uM; type: ADME; outline: as §2
[5] = Extent rates of formation of metabolic intermediate Cytochrome P-450 at compound concentration of 30 uM; type: ADME; outline: as §1
[6] = Lag time between the addition of compound (30 uM) and the first appearance of chromophore; type: ADME; outline: as §1
[7] = Initial rates of formation of metabolic intermediate Cytochrome P-450 at compound concentration of 3.75-120 uM; type: ADME
Outline: (§3)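 Rabbit liver microsomes at 2 mg protein/mL with 0.1 mM EDTA, 37 °C, NADPH-dependent. Substrate tested at several concentrations. ΔA457–500 nm followed against time. Rate is the initial slope per nmol P-450 per min; extent is the plateau absorbance. Runs disturbed by a transient 450-nm species were discarded.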

[8] = Extent rates of formation of metabolic intermediate Cytochrome P-450 at compound concentration of 3.75-120 uM; type: ADME; outline: as §3
Cytochrome P450 2C19 [9] = biological target: T1, Cytochrome P450 2C19 (Homo sapiens, UniProt P33261); assay: Apparent binding affinity constant of compound (10.8-60.0) for Cytochrome P450; type: ADME, Oryctolagus cuniculus; details: read-out: Ks
T1 sequence (P33261 whole entry): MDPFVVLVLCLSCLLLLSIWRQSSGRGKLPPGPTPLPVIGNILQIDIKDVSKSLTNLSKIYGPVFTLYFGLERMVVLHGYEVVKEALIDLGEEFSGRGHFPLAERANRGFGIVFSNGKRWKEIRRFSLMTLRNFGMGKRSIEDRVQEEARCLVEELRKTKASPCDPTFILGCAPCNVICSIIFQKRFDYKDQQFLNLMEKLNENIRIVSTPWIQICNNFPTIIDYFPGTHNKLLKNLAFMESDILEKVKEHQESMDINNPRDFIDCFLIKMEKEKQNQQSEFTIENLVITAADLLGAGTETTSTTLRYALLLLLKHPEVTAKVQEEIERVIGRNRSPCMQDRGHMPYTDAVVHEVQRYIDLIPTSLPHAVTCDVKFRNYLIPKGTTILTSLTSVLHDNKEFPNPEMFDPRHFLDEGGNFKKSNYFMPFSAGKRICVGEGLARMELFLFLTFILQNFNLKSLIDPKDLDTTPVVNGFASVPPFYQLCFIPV

Cytochrome P450 2C19 [10] = biological target: T1, Cytochrome P450 2C19; assay: Inhibitory effect in formation of metabolic intermediate complex between Cytochrome P450 and racemic compound 2 initially, on preincubation with Racemic compound 2 (300 uM) at 150 uM; type: ADME, Oryctolagus cuniculus; details: rabbit; outline: as §2
Cytochrome P450 2C19 [11] = biological target: T1, Cytochrome P450 2C19; assay: Inhibitory effect in formation of metabolic intermediate complex between Cytochrome P450 and racemic compound 2 initially, on pre-incubation with compound at 150 uM; type: ADME, Oryctolagus cuniculus; details: rabbit
Cytochrome P450 2C19 [12] = biological target: T1, Cytochrome P450 2C19; assay: Inhibitory effect in formation of metabolic intermediate complex between Cytochrome P450 and racemic compound 2 initially, on pre-incubation with compound at 300 uM; type: ADME, Oryctolagus cuniculus; details: rabbit
Cytochrome P450 2C19 [13] = biological target: T1, Cytochrome P450 2C19; assay: Inhibitory effect in formation of metabolic intermediate complex between Cytochrome P450 and racemic compound 2 initially, on pre-incubation with compound at 30 uM; type: ADME, Oryctolagus cuniculus; details: rabbit
Cytochrome P450 2C19 [14] = biological target: T1, Cytochrome P450 2C19; assay: Inhibitory effect in formation of metabolic intermediate complex between Cytochrome P450 and racemic 2 initially, on pre-incubation with Racemic compound 2 (300 uM) at 300 uM; type: ADME, Oryctolagus cuniculus; details: rabbit
Cytochrome P450 2C19 [15] = biological target: T1, Cytochrome P450 2C19; assay: Inhibitory effect in formation of metabolic intermediate complex between Cytochrome P450 and racemic compound 2 at extent, on pre-incubation with compound at 300 uM; type: ADME, Oryctolagus cuniculus; details: rabbit
Cytochrome P450 2C19 [16] = biological target: T1, Cytochrome P450 2C19; assay: Inhibitory effect in formation of metabolic intermediate complex between Cytochrome P450 and racemic compound 2 at extent, on pre-incubation with compound at 30 uM; type: ADME, Oryctolagus cuniculus; details: rabbit
Cytochrome P450 2C19 [17] = biological target: T1, Cytochrome P450 2C19; assay: Inhibitory effect in formation of metabolic intermediate complex between Cytochrome P450 and racemic 2 at extent, on preincubation with Racemic compound 2 (300 uM) at 30 uM; type: ADME, Oryctolagus cuniculus; details: rabbit; outline: as §2
Cytochrome P450 2C19 [18] = biological target: T1, Cytochrome P450 2C19; assay: Inhibitory effect in formation of metabolic intermediate complex between Cytochrome P450 and racemic compound 2 at extent, on pre-incubation with Racemic 2 (300 uM) at 150 uM; type: ADME, Oryctolagus cuniculus; details: rabbit
Cytochrome P450 2C19 [19] = biological target: T1, Cytochrome P450 2C19; assay: Inhibitory effect in formation of metabolic intermediate complex between Cytochrome P450 and racemic compound 2 at extent, on pre-incubation with Racemic 2 (300 uM) at 300 uM; type: ADME, Oryctolagus cuniculus; details: rabbit
Cytochrome P450 2C19 [20] = biological target: T1, Cytochrome P450 2C19; assay: Inhibitory effect in formation of metabolic intermediate complex between Cytochrome P450 and racemic compound 2 at extent, on preincubation with compound at 150 uM; type: ADME, Oryctolagus cuniculus; details: rabbit

SMILES: COc1cc(C[C@@H](C)N)c(OC)cc1C.COc1cc(C[C@H](C)N)c(OC)cc1C
- Rate [1]: 4.8
- Rate [2]: 1.6
- Rate [3]: 1.8
- Rate [4]: 1.2
- Extent [5]: 30
- Lag time [6]: 138 s

SMILES: COc1cc(C[C@@H](C)N)c(OC)cc1C
- Rate [1]: 17.1
- Rate [2]: 6.1
- Rate [3]: 5.2
- Rate [4]: 5.5
- Extent [5]: 78
- Rate [7]: 17.5
- Extent [8]: 23
- pKd (Cytochrome P450 2C19 [9]): 4.74
- Rate (Cytochrome P450 2C19 [10]): 183
- Rate (Cytochrome P450 2C19 [11]): 6.1
- Rate (Cytochrome P450 2C19 [12]): 5.8
- Rate (Cytochrome P450 2C19 [13]): 5.2
- Rate (Cytochrome P450 2C19 [14]): 160
- Extent (Cytochrome P450 2C19 [15]): 23
- Extent (Cytochrome P450 2C19 [16]): 21
- Extent (Cytochrome P450 2C19 [17]): 131
- Extent (Cytochrome P450 2C19 [18]): 116
- Extent (Cytochrome P450 2C19 [19]): 105
- Extent (Cytochrome P450 2C19 [20]): 25
- Lag time [6]: 14 s
